VIM-2 inhibitor: VIM-2 metallo-beta-lactamase inhibitors, primary screen, biochemical, epi-absorbance readout, Pseudomonas aeruginosa enzyme. purified VIM-2, nitrocefin hydrolysis, epi-absorbance fluorescence. inhibition, % at 5.6 µM. hit rate 0.89% among 290,000. AID 1527, 2009;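 active means inhibition above the mean of all tested compounds plus 3 SD, cutoff set per screening run, cut at about 7.5% in these data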;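 further: red hydrolysis product quenches plate fluorescence so inhibitors raise well fluorescence; 0% = enzyme with DMSO and 100% = DMSO without enzyme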
PHOSPHO1 block: PubChem AID 1565; Phosphoethanolamine/phosphocholine phosphatase (Homo sapiens), Q8TCT1; recombinant PHOSPHO1, absorbance phosphatase assay; inhibition, % at 13.3 µM; hit rate 1.1% among 290,000; in the data active means inhibition above about 60%
Calb FLC: C. albicans growth inhibition with fluconazole, primary screen, CaCi-2 strain, Alamar Blue fluorescence; growth inhibition, % (concentration not given with the values); C. albicans CaCi-2 + fluconazole, 48 h; hit rate 0.57% among 300,000;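 active means growth inhibition above about 58% in most replicates, limit read from the data, passing the limit was not always enough; inconclusive means exactly half the replicates above a set limit; inactive means most replicates below a set limit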;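 further: all wells also contain fluconazole at 8 µg/ml as a sub-toxic cotreatment; 0% = median of DMSO wells and 100% = median of geldanamycin control wells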
ASAP1 inh: inhibitors of human ASAP1 ArfGAP activity, primary screen, biochemical, fluorescence polarization | Arf-GAP with SH3 domain, ANK repeat and PH domain-containing protein 1 (Homo sapiens), … | ASAP1-stimulated ARF1 GTP hydrolysis, GDP FP detection | inhibition, % at 16.5 µM | hit rate 0.19% among 360,000 | AID 624377, 2012; in the data active means inhibition above about 25%;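 further: 0% = vehicle with enzyme and substrate and 100% = no enzyme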
Target sequence (Q9ULH1 325-724 limits assumed): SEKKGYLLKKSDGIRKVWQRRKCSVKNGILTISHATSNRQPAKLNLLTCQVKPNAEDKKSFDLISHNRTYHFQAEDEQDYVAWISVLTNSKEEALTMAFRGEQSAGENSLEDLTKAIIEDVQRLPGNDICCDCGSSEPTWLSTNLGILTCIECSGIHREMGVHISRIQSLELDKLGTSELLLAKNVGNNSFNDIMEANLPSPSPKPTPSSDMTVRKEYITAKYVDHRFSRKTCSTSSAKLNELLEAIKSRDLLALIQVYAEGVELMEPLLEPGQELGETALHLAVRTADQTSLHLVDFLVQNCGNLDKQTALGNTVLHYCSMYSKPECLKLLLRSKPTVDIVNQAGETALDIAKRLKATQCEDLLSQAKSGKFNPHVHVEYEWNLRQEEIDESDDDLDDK
ARFGAP1 inh: inhibitors of rat ARFGAP1 GAP activity, primary screen, biochemical, fluorescence polarization, GDP tracer; ADP-ribosylation factor GTPase-activating protein 1 (Rattus norvegicus), Q62848; Arfgap1-stimulated ARF1 GTP hydrolysis, GDP FP detection; inhibition, % at 16.5 µM; hit rate 0.26% among 360,000;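 active means inhibition above a per-plate limit, mean inhibition of low control wells plus 3 SD, cut at about 25% in these data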;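 further: 0% = DMSO wells with enzyme and 100% = wells lacking Arfgap1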
Target sequence (Q62848 1-136 limits assumed): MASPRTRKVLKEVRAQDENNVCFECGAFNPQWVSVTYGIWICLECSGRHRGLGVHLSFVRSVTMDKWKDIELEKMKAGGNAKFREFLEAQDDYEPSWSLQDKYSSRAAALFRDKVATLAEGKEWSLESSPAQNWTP
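Repeats: one replicate per compound; assay system: rat Arfgap1 catalytic domain, aa 1-136; times: enzyme reaction 120 min at 25 °C after 20 min preincubation; detection: FP of antibody-bound GDP Alexa 633 tracer, ex 620/em 688 nm; benchmarks: high control wells lacking Arfgap1, low control full reaction with DMSO; reagent: human ARF1(Δ1-17)-GTP substrate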
IMP-1 inhibitor: IMP-1 metallo-beta-lactamase inhibitors, primary screen, biochemical, epi-absorbance readout, Pseudomonas aeruginosa enzyme; purified IMP-1, nitrocefin hydrolysis, epi-absorbance fluorescence; hit rate 0.45% among 290,000; metallo-beta-lactamase IMP-1 (Pseudomonas aeruginosa); inhibition, % at 5.6 µM;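 active means inhibition above the mean plus 3 SD of all compounds in the same screening run, cut at about 4.5% in these data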;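 further: 0% = IMP-1 with DMSO and 100% = DMSO wells lacking enzyme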
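System – purified recombinant IMP-1 beta-lactamase · Input – IMP-1 dispensed at 0.2 nM · Timing – 15 min preincubation plus 25 min reaction at 25 °C · Signal – Epi-absorbance fluorescence, 480 nm excitation, 530 nm emission · Measure – percent IMP-1 inhibition derived from blank-referenced optical density · Controls – Enzyme-plus-DMSO low control, enzyme-free DMSO high control · Replication – singlicate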
Numbers without * were called inactive; u = inconclusive; x = no result given. Sampled rows, rich in hits. Any-hit rate of the full collection: about 2.6%.

SMILES	VIM-2 inhibitor	PHOSPHO1 block	Calb FLC	ASAP1 inh	ARFGAP1 inh	IMP-1 inhibitor
CCOc1ccccc1C(=O)NC(C(=O)OCn1nnc2ccccc2c1=O)C(C)C (configuration not stated)	x	x	x	3.1	-8.2	x
Cc1sc2ncnc(NCC(c3ccccc3)N(C)C)c2c1C (configuration not stated)	8.7*	28.0	-6.4	-2.6	-0.2	-2.8
O=C(CN1CCOCC1)n1c2ccccc2c2ccccc21	-6.0	-15.0	-10.2	7.1	-2.8	-1.1
Cc1cc(Br)cn2c(Cc3cccc(F)c3)c(-c3ccccc3)nc12	x	x	x	0.6	4.8	x
O=C(O)c1cc(=O)c2ccccc2[nH]1	x	x	x	-3.8	0.7	x
COc1cc(/C=N/n2c(=S)[nH]nc(C)c2=O)cc([N+](=O)[O-])c1O	-2.2	64.2*	4.7	-15.6	-5.7	-3.9
O=C(N/C(=C/c1ccco1)C(=O)N1CCCCCC1)c1ccccc1	-4.8	22.4	-0.8	-10.0	3.3	-4.6
Cc1ccccc1NC(=O)OCc1cn(-c2ccc(Cl)cc2)nn1	-4.5	-7.4	-32.7	-2.5	-2.4	1.1
O=C(COc1ccc(S(=O)(=O)NC2CCCCC2)cc1Cl)NCC1CCCO1 (configuration not stated)	-0.9	3.7	4.0	5.9	-0.6	-1.2
CC1=C(C(=O)N2CCCCCC2)CC(CC(=O)NCCN2CCOCC2)C(=O)N1Cc1ccccc1 (configuration not stated)	x	x	x	4.1	-1.8	x
Nc1ccn([C@@H]2O[C@H](C(=O)N[C@H](Cc3ccccc3)C(=O)NCC(=O)N3CCOCC3)[C@@H](O)[C@H]2O)c(=O)n1	x	x	x	1.8	6.3	x
CC[C@H](C)Cc1cn([C@@H](CCCN=C(NC(=O)OC(C)(C)C)NC(=O)OC(C)(C)C)C(=O)NCCCCCCCCCCC(=O)N2CCN(C(=O)OC(C)(C)C)CC2)nn1	x	x	86.3*	x	x	x
NC(Cc1ccc(O)cc1)C(=O)NN=Cc1ccccc1Cl (configuration not stated)	x	x	x	8.4	1.0	x
On1c(-c2ccccc2)nc2ccc(Cl)cc21	-5.1	1.5	43.4	-4.2	-1.8	5.2*
Cc1c(OC(C)C(=O)O)ccc2c3c(c(=O)oc12)CCCC3 (configuration not stated)	-2.0	-1.4	3.7	-15.7	3.2	-0.1
CCOC(=O)Cc1nnc(NC(=O)C(CC)Sc2nnc3c4ccccc4n(C)c3n2)s1 (configuration not stated)	9.3*	32.3	0.5	-13.8	-7.6	-1.4
N#Cc1c(N)sc(=S)c2c1CCCC2	1.7	99.1*	7.6	-3.8	0.5	2.4
COc1ccc(N2C(=O)[C@@H]3[C@H](C2=O)[C@H]2c4ccccc4C=CN2[C@@H]3C(=O)Nc2ccccc2)cc1	1.1	8.2	x	7.9	-1.2	42.1*
CS(=O)(=O)c1nc(-c2cccs2)cc(C(F)(F)F)n1	-1.4	25.1	96.9*	x	x	2.5
CN(C)c1cccc(NC2=CC(=[N+]3CCOCC3)CC(C)(C)C2)c1	-2.3	91.3*	-6.4	1.8	-3.4	-2.3
CCOC(=O)c1c(C)n(C)c2ccc(OCC(O)CN3CCC(C)CC3)cc12 (configuration not stated)	7.9*	8.6	1.8	-5.5	-1.6	-2.5
Cc1ccc(CSc2nnc(-c3ccccc3N)c(=O)[nH]2)cc1	-2.3	102.0*	2.0	-5.9	-16.2	-3.8
COC(=O)CCN1CCN(S(=O)(=O)c2ccccc2Br)CC1	-3.7	61.5*	18.2	-7.3	14.4	-4.2
COC(=O)N1C[C@H](Oc2ncccn2)[C@H]2C[C@@H]1c1ccccc1O2	x	x	x	0.5	-3.6	x
CC1(C(=O)NCc2cccs2)CCN1CCc1ccccc1 (configuration not stated)	x	x	x	-1.6	-6.2	x
SMILES	VIM-2 inhibitor	PHOSPHO1 block	Calb FLC	ASAP1 inh	ARFGAP1 inh	IMP-1 inhibitor
S=c1[nH]nc(CCc2nc3ccccc3[nH]2)n1-c1cccc(Cl)c1	7.7*	-83.7	3.2	0.6	0.0	-2.5
COc1ccc(S(=O)(=O)N2CCCc3nc(-c4ccc(F)cc4)ccc32)cc1	x	x	x	2.8	-4.7	x
N=c1c(C(=O)NCCN2CCOCC2)cc2c(=O)n3ccccc3nc2n1Cc1ccc(F)cc1	8.1*	18.1	2.1	-4.6	14.4	-4.0
c1csc(Cc2nn3c(-c4ccncc4)nnc3s2)c1	1.6	72.2*	54.7	-0.4	0.2	-2.9
Cc1ccccc1-c1ccnc2[nH]n(-c3ccccc3)c(=O)c12	-2.0	-5.7	78.5*	4.4	7.0	-5.0
O=C(CSc1cccc[n+]1[O-])c1cc2ccccc2o1	2.3	79.4*	-10.9	x	x	-1.1
O=C(Nc1ccc(Cl)cc1)OC[C@@H]1CSCCS(=O)(=O)N1	x	x	x	7.3	-1.3	x
O=C(N/N=C/C(Br)=C/c1ccccc1)c1ccncc1	-1.3	31.5	4.1	-10.2	2.8	-1.0
CCCCc1nc2cc(C(=O)N3CCCC3)ccc2o1	-0.8	12.3	-1.4	-0.6	17.3	-0.7
CCOc1ccc(CCNC(=O)C2CC(C)=CCC2C(=O)O)cc1OCC (configuration not stated)	0.2	42.0	-0.6	3.0	-7.7	37.6*
Cc1nc(NCC(c2ccccc2)N(C)C)c2c(C)c(C)sc2n1 (configuration not stated)	7.8*	18.4	-1.5	16.9	3.6	-5.0
COc1ccccc1N/C=C/c1onc(C)c1[N+](=O)[O-]	2.9	39.8	6.2	-2.9	-7.3	-1.3
C[C@H](CO)N1C[C@H](C)[C@@H](CN(C)C(=O)Nc2ccc(-c3cccs3)cc2)OCc2cn(nn2)CCCC1=O	x	x	x	-6.5	-6.4	x
NC(=O)c1c(NC(=O)c2ccncc2)sc2c1CCCC2	-1.4	-22.7	73.2*	-14.4	10.1	-3.0
CC1CN(S(=O)(=O)c2cccc(C(=O)OCc3cc(=O)oc4cc(O)ccc34)c2)CC(C)O1 (configuration not stated)	0.4	13.8	8.8	-1.6	2.0	-3.7
CCCc1cc(NCc2ccccn2)n2c(nc3ccccc32)c1C#N	4.4	0.1	29.2	-7.6	10.1	-3.2
COC(=O)C1=CC(=O)N2CCN=C2S1	x	x	x	7.6	1.7	x
COc1cc(C(=O)NCCC(=O)NC2CCC(C)CC2)cc(OC)c1OC (configuration not stated)	-1.8	15.9	-9.5	15.0	7.7	-0.8
COc1ccc(-c2nc(CN3CCN(c4ncnc5ccccc45)CC3)c(C)o2)c(OC)c1	0.1	64.2*	-11.4	11.1	8.3	-3.6
N#Cc1c(Cl)nc(SCc2ccccc2)nc1-c1ccccc1	-2.0	95.9*	x	x	x	2.3
COc1ccc(CCN2C(=O)NC(NS(=O)(=O)c3ccc(NC(C)=O)cc3)(C(F)(F)F)C2=O)cc1OC (configuration not stated)	-1.8	64.3*	-6.1	4.7	0.7	-1.0
